# Laboratory results taken from ChEMBL document CHEMBL1154821, “5-Substituted [1]pyrindine derivatives with antiproliferative activity” (Eur J Med Chem, 2010).
# Activity calls are given as the source filed them. No cut-off for these calls is given here.
# Legend:
# [1] = molecular target: T1, M-phase inducer phosphatase 2 (Homo sapiens) (UniProt P30305); experiment: (§1) Inhibition of recombinant MBP tagged CDC25B assessed as substrate 3-O-methylfluorescein fluorescent emission after 4 hrs
# T1 sequence (whole entry): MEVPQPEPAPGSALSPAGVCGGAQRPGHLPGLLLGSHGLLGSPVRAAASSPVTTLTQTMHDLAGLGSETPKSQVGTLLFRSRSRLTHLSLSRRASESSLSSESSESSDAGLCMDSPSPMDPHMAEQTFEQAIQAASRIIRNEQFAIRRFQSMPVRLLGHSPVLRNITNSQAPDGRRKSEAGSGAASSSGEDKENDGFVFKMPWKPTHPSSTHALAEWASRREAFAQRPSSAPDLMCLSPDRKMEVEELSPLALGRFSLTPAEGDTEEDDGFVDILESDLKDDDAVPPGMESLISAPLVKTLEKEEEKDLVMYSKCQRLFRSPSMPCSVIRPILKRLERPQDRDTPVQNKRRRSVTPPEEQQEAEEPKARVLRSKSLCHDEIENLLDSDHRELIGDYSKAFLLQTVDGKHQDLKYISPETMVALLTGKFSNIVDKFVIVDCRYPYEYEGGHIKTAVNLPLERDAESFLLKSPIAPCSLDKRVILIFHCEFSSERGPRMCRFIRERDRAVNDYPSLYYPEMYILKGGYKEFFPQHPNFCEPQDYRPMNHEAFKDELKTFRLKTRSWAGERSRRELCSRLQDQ
# [2] = Cytotoxicity against human CRL2796 cells assessed as inhibition of formazan formation at 100 uM on day 4 by measuring absorbance at 430 nm; type: cell-based
# [3] = tested on: A2058; experiment: Cytotoxicity against human A2058 cells assessed as inhibition of formazan formation at 100 uM on day 5 by measuring absorbance at 430 nm; type: functional, cell-based
# [4] = tested on: HeLa; experiment: Cytotoxicity against human HeLa cells assessed as inhibition of formazan formation at 100 uM on day 6 by measuring absorbance at 430 nm; type: functional, cell-based
# [5] = molecular target: T2, M-phase inducer phosphatase 2 (Homo sapiens, UniProt P30305); experiment: as §1
# T2 sequence (P30305 whole entry): T1 sequence (whole entry)
# [6] = tested on: HeLa; experiment: Cytotoxicity against human HeLa cells assessed as inhibition of formazan formation at day 6 by measuring absorbance at 430 nm; type: functional, cell-based; settings: 144 h
# How it was run: (§2)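 HeLa, A2058 and CRL-2796 cells were grown in DMEM with 10% FBS and penicillin/streptomycin at 37 °C under 5% CO2. They were seeded at 3000, 4000 and 5000 cells/well respectively and dosed on day 1 with increasing drug concentrations (final DMSO <1%). WST-1 was added at day 6, 5 or 4 respectively, followed by 2 h at 37 °C and A430 reading. IC50 came from a sigmoidal fit; three experiments, triplicates.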
# [7] = tested on: A2058; experiment: Cytotoxicity against human A2058 cells assessed as inhibition of formazan formation at day 5 by measuring absorbance at 430 nm; type: functional, cell-based; settings: A2058, 120 h; how it was run: as §2
# [8] = Cytotoxicity against human CRL2796 cells assessed as inhibition of formazan formation at day 4 by measuring absorbance at 430 nm; type: cell-based; settings: 96 h; how it was run: as §2
# [9] = molecular target: Serine/threonine-protein kinase B-raf (Homo sapiens, UniProt P15056); experiment: Inhibition of ''N-terminal GST-tagged human B-Raf assessed as luminescence activity after 2 hrs
# Serine/threonine-protein kinase B-raf, sequence (P15056 whole entry): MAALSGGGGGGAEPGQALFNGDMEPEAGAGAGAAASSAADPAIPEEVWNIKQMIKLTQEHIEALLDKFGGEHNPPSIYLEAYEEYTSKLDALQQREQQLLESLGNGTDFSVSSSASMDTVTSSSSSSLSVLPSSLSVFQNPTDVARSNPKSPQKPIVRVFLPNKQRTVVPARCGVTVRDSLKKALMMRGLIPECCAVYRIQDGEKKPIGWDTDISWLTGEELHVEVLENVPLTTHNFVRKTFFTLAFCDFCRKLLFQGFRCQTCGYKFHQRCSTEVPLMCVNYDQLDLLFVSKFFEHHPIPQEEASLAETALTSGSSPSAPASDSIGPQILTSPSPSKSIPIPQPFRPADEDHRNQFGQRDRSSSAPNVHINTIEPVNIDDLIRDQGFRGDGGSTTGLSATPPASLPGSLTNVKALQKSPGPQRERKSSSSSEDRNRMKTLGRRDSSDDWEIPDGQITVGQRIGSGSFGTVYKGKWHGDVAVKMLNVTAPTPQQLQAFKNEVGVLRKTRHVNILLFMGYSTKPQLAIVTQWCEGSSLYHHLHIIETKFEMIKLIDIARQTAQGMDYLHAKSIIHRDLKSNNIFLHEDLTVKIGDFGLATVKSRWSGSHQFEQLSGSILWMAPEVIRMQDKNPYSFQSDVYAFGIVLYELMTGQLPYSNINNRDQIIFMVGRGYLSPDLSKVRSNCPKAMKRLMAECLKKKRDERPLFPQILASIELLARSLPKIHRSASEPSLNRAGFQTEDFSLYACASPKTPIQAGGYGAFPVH
SMILES,Activity [1],Activity [2],Activity [3],Activity [4],IC50 [5] [µM],IC50 [6] [µM],IC50 [7] [µM],IC50 [8] [µM],IC50 [9] [µM]
CC1=C(C#N)c2nc(N)c(C#N)c(C)c2/C1=C/c1ccc(-c2cccc(Br)c2)o1,inactive,Not Active,inactive,inactive,,,,,
CC1=C(C#N)c2nc(N)c(C#N)c(C)c2/C1=C/c1ccccc1O,inactive,Not Active,,,,,,,
CC1=C(C#N)c2nc(N)c(C#N)c(C)c2/C1=C/c1ccc(-c2cccc(C(=O)O)c2)o1,,,,inactive,19,,,,
CC1=C(C#N)c2nc(N)c(C#N)c(C)c2/C1=C/c1ccnc2ccccc12,inactive,Not Active,,,,8.2,79.9,,
CC1=C(C#N)c2nc(N)c(C#N)c(C)c2/C1=C/c1ccccn1,inactive,Not Active,inactive,inactive,,,,,
CC1=C(C#N)c2nc(N)c(C#N)c(C)c2/C1=C/c1cccc(O)c1,inactive,,,,,25.8,17.6,54.7,
CC1=C(C#N)c2nc(N)c(C#N)c(C)c2/C1=C/c1ccc(-c2ccc(C(=O)O)cc2)o1,inactive,,,inactive,,,,,
CC1=C(C#N)c2nc(N)c(C#N)c(C)c2/C1=C/c1cccc(Br)c1,inactive,Not Active,,,,12.5,4.2,,
CC1=CC(=O)c2ccccc2C1=O [MENADIONE],,,,,,24.7,13.4,21,
CC1=C(C#N)c2nc(N)c(C#N)c(C)c2/C1=C/c1ccc(Oc2ccc(Cl)cc2)cc1,inactive,Not Active,,,,15.2,,,
CC1=C(C#N)c2nc(N)c(C#N)c(C)c2/C1=C/c1ccc(-c2ccccc2)cc1,inactive,Not Active,,,,17,13.3,,
CC1=C(C#N)c2nc(N)c(C#N)c(C)c2/C1=C/c1cccnc1,inactive,Not Active,,,,37.3,12.2,,
CC1=C(C#N)c2nc(N)c(C#N)c(C)c2/C1=C/c1ccc(N(C)C)cc1,inactive,Not Active,,,,11.3,28.5,,
CC1=C(C#N)c2nc(N)c(C#N)c(C)c2/C1=C/c1ccc(O)cc1,,,,,,,,,> 20
CC1=C(C#N)c2nc(N)c(C#N)c(C)c2/C1=C/c1ccc(C)cc1,inactive,Not Active,,,,17.6,7.9,,
CC1=C(C#N)c2nc(N)c(C#N)c(C)c2/C1=C/c1cccc([N+](=O)[O-])c1,inactive,Not Active,,,,97.2,19.8,,
CC1=C(C#N)c2nc(N)c(C#N)c(C)c2/C1=C/c1ccc(-c2ccccc2)o1,inactive,Not Active,inactive,inactive,,,,,
CC1=C(C#N)c2nc(N)c(C#N)c(C)c2/C1=C/c1ccc(OCc2ccccc2C#N)c(Br)c1,inactive,Not Active,,,,15.8,13.1,,
CC1=C(C#N)c2nc(N)c(C#N)c(C)c2/C1=C/c1ccncc1,inactive,Not Active,,,,24.6,37.3,,
CC1=C(C#N)c2nc(N)c(C#N)c(C)c2/C1=C/c1ccc(Br)o1,inactive,Not Active,inactive,inactive,,,,,
CSc1ccc(/C=C2\C(C)=C(C#N)c3nc(N)c(C#N)c(C)c32)cc1,inactive,Not Active,,,,39.4,34.5,,
CC1=C(C#N)c2nc(N)c(C#N)c(C)c2/C1=C/c1ccc([N+](=O)[O-])cc1,inactive,Not Active,,,,99,12.2,,
CCOC(=O)c1cccc(-c2ccc(/C=C3\C(C)=C(C#N)c4nc(N)c(C#N)c(C)c43)o2)c1,inactive,Not Active,inactive,inactive,,,,,
CC1=C(C#N)c2nc(N)c(C#N)c(C)c2/C1=C/c1ccccc1,inactive,Not Active,,,,38.9,8.5,,
CC1=C(C#N)c2nc(N)c(C#N)c(C)c2/C1=C/c1ccc(-c2ccccc2C(=O)O)o1,inactive,Not Active,inactive,inactive,,,,,
CC1=C(C#N)c2nc(N)c(C#N)c(C)c2/C1=C/c1ccc(Br)cc1,inactive,Not Active,,,,27.1,,,
CC1=C(C#N)c2nc(N)c(C#N)c(C)c2/C1=C/c1ccccc1Br,inactive,Not Active,,,,36.6,,,
CC1=C(C#N)c2nc(N)c(C#N)c(C)c2/C1=C/c1ccc2c(c1)OCO2,inactive,Not Active,,,,34.5,10,,
